Experimental data from ChEMBL document CHEMBL3244414, “Structure-activity relationships among the O-acyl derivatives of leucomycin. Correlation of minimal inhibitory concentrations with binding to Escherichia coli ribosomes” (J Med Chem, 1977).
≈ marks a conversion by molar mass, not a printed value.

Assays:
[1] = test system: Bacillus spizizenii; assay: Antimicrobial activity against Bacillus subtilis ATCC 6633 by agar dilution method; type: functional; details: Bacillus spizizenii, ATCC 6633; read-out: MIC
Method in brief: (§1)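 Read-out is the minimal inhibitory concentration, found by agar dilution against the named strain.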

[2] = test system: Staphylococcus aureus; assay: Antimicrobial activity against Staphylococcus aureus ATCC 6538P by agar dilution method; type: functional; details: Staphylococcus aureus, ATCC 6538P; read-out: MIC; method in brief: as §1
[3] = target: Bacterial 70S ribosome; assay: (§2) Displacement of [14C]erythromycin from Escherichia coli ribosomes after 30 mins by scintillation spectrometer analysis
Method in brief: (§3)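 NH4Cl-washed E. coli ribosomes with [14C]erythromycin A and varied competitor concentrations in 0.01 M Tris-HCl pH 7.2, 0.1 M KCl, 0.004 M MgCl2, 0.01 M NH4Cl. Incubated 30 min at 24 °C, stopped by dilution in cold Tris/KCl/MgCl2 buffer, membrane-filtered, washed three times, dried, scintillation counted. Reports the concentration giving 50% inhibition of binding.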

[4] = target: Bacterial 70S ribosome (Bacteria) (UniProt P0A7V0+P60723+P0AG67+P0A7R5+P0A7R9+P0A7S3+P0A7S9+P0AG59+P0ADZ4+P0A7T3+P0AG63+P0A7T7+P0A7U3+P0A7U7+P68679+P0A7V3+P0A7V8+P0A7W1+P02358+P02359+P0A7W7+P0A7X3+P0A7J3+P0A7J7+P0AA10+P0ADY3+P02413+P0ADY7+P0AG44+P0C018+P0A7K6+P0A7L0+P0A7L3+P0AG48+P61175+P0ADZ0+P60624+P68919+P0A7L8+P0A7M2+P0A7M6+P60422+P0AG51+P0A7N1+P0A7M9+P0A7N4+P0A7N9+P0A7P5+P0A7Q1+Q2EEQ2+P0A7Q6+P60438+P62399+P0AG55+P0A7K2); assay: as §2; method in brief: as §3
[5] = test system: Klebsiella pneumoniae; assay: Antimicrobial activity against Klebsiella pneumoniae ATCC 10031 by agar dilution method; type: functional; details: Klebsiella pneumoniae, ATCC 10031; read-out: MIC; method in brief: as §1

Question: For `CCCC(=O)O[C@H]1[C@H](C)O[C@@H](O[C@H]2[C@H](N(C)C)[C@@H](OC(=O)CC)[C@H](O[C@H]3[C@@H](CC=O)C[C@@H](C)[C@@H](O)/C=C/C=C/C[C@@H](C)OC(=O)C[C@@H](OC(C)=O)[C@@H]3OC)O[C@@H]2C)C[C@@]1(C)O`, which MIC [1] is on record?
Answer: 0.8 µg/mL (≈ 0.919 µM)

Question: And the MIC [2]?
Answer: 1.6 µg/mL (≈ 1.84 µM)

Question: What about the IC50 [3] of the same compound?
Answer: 17.8 µM

Question: And the pK50 [4]?
Answer: 4.8

Question: And the MIC [5]?
Answer: 25 µg/mL (≈ 28.7 µM)

Question: How did the MIC [1] turn out when `CCCC(=O)O[C@H]1[C@H](C)O[C@@H](O[C@H]2[C@H](N(C)C)[C@@H](O)[C@H](O[C@H]3[C@@H](CC=O)C[C@@H](C)[C@@H](OC(=O)CCl)/C=C/C=C/C[C@@H](C)OC(=O)C[C@@H](O)[C@@H]3OC)O[C@@H]2C)C[C@@]1(C)O` was run?
Answer: 0.4 µg/mL (≈ 0.471 µM)

Question: What about the MIC [2] of the same compound?
Answer: 1.6 µg/mL (≈ 1.89 µM)

Question: What about the IC50 [3] of the same compound?
Answer: 0.9 µM

Question: What about the pK50 [4] of the same compound?
Answer: 6

Question: And the MIC [5]?
Answer: 25 µg/mL (≈ 29.5 µM)

Question: `CO[C@@H]1[C@@H](O[C@@H]2O[C@H](C)[C@@H](O[C@H]3C[C@@](C)(O)[C@@H](O)[C@H](C)O3)[C@H](N(C)C)[C@H]2O)[C@@H](CC=O)C[C@@H](C)[C@@H](OC(C)=O)/C=C/C=C/C[C@@H](C)OC(=O)C[C@H]1OC(C)=O` was tested. Which MIC [1] did it give?
Answer: 1.6 µg/mL (≈ 2.04 µM)

Question: And the MIC [2]?
Answer: 3.1 µg/mL (≈ 3.94 µM)

Question: And the IC50 [3]?
Answer: 6.3 µM

Question: What about the pK50 [4] of the same compound?
Answer: 5.2

Question: What about the MIC [5] of the same compound?
Answer: 50 µg/mL (≈ 63.6 µM)

Question: `CCCC(=O)O[C@H]1[C@H](C)O[C@@H](O[C@H]2[C@H](N(C)C)[C@@H](OC(=O)CC)[C@H](O[C@H]3[C@@H](CC=O)C[C@@H](C)[C@@H](O)/C=C/C=C/C[C@@H](C)OC(=O)C[C@@H](O)[C@@H]3OC)O[C@@H]2C)C[C@@]1(C)O` was tested. Which MIC [1] did it give?
Answer: 1.6 µg/mL (≈ 1.93 µM)

Question: And the MIC [2]?
Answer: 0.8 µg/mL (≈ 0.966 µM)

Question: And the IC50 [3]?
Answer: 13.8 µM

Question: What about the pK50 [4] of the same compound?
Answer: 4.9

Question: And the MIC [5]?
Answer: 12.5 µg/mL (≈ 15.1 µM)

Question: What does the source list for `CCC(=O)O[C@H]1/C=C/C=C/C[C@@H](C)OC(=O)C[C@@H](O)[C@H](OC)[C@@H](O[C@@H]2O[C@H](C)[C@@H](O[C@H]3C[C@@](C)(O)[C@@H](O)[C@H](C)O3)[C@H](N(C)C)[C@H]2O)[C@@H](CC=O)C[C@H]1C`?
Answer: MIC [1]: 3.1 µg/mL (≈ 4.09 µM); MIC [2]: 6.3 µg/mL (≈ 8.31 µM); IC50 [3]: 4 µM; pK50 [4]: 5.4; MIC [5]: 100 µg/mL (≈ 132 µM)

Question: How did the MIC [1] turn out when `CCCC(=O)O[C@H]1[C@H](C)O[C@@H](O[C@H]2[C@H](N(C)C)[C@@H](OC(=O)CCC(=O)O)[C@H](O[C@H]3[C@@H](CC=O)C[C@@H](C)[C@@H](OC(C)=O)/C=C/C=C/C[C@@H](C)OC(=O)C[C@@H](O)[C@@H]3OC)O[C@@H]2C)C[C@@]1(C)O` was run?
Answer: 1.6 µg/mL (≈ 1.75 µM)

Question: What about the MIC [2] of the same compound?
Answer: 1.6 µg/mL (≈ 1.75 µM)

Question: And the IC50 [3]?
Answer: 3.3 µM

Question: What about the pK50 [4] of the same compound?
Answer: 5.5

Question: And the MIC [5]?
Answer: 25 µg/mL (≈ 27.4 µM)

Question: `CCCC(=O)O[C@H]1[C@H](C)O[C@@H](O[C@H]2[C@H](N(C)C)[C@@H](O)[C@H](O[C@H]3[C@@H](CC=O)C[C@@H](C)[C@@H](OC(C)=O)/C=C/C=C/C[C@@H](C)OC(=O)C[C@@H](O)[C@@H]3OC)O[C@@H]2C)C[C@@]1(C)O` was tested. Which MIC [1] did it give?
Answer: 0.4 µg/mL (≈ 0.491 µM)

Question: And the MIC [2]?
Answer: 1.6 µg/mL (≈ 1.97 µM)

Question: What about the IC50 [3] of the same compound?
Answer: 0.9 µM

Question: And the pK50 [4]?
Answer: 6.1

Question: What about the MIC [5] of the same compound?
Answer: 25 µg/mL (≈ 30.7 µM)

Question: With `CCCC(=O)O[C@H]1[C@H](C)O[C@@H](O[C@H]2[C@H](N(C)C)[C@@H](O)[C@H](O[C@H]3[C@@H](CC=O)C[C@@H](C)[C@@H](OC(=O)CC)/C=C/C=C/C[C@@H](C)OC(=O)C[C@@H](O)[C@@H]3OC)O[C@@H]2C)C[C@@]1(C)O` as the compound, how does the MIC [1] read?
Answer: 0.8 µg/mL (≈ 0.966 µM)

Question: And the MIC [2]?
Answer: 1.6 µg/mL (≈ 1.93 µM)

Question: And the IC50 [3]?
Answer: 1.7 µM

Question: What about the pK50 [4] of the same compound?
Answer: 5.8

Question: And the MIC [5]?
Answer: 50 µg/mL (≈ 60.4 µM)

Question: For `CO[C@@H]1[C@@H](O[C@@H]2O[C@H](C)[C@@H](O[C@H]3C[C@@](C)(O)[C@@H](O)[C@H](C)O3)[C@H](N(C)C)[C@H]2O)[C@@H](CC=O)C[C@@H](C)[C@@H](O)/C=C/C=C/C[C@@H](C)OC(=O)C[C@H]1OC(C)=O`, which MIC [1] is on record?
Answer: 6.3 µg/mL (≈ 8.47 µM)

Question: And the MIC [2]?
Answer: 12.5 µg/mL (≈ 16.8 µM)

Question: What about the IC50 [3] of the same compound?
Answer: 10.7 µM

Question: What about the pK50 [4] of the same compound?
Answer: 5

Question: And the MIC [5]?
Answer: 100 µg/mL (≈ 134 µM)

Question: Which results are given for `CO[C@@H]1[C@@H](O[C@@H]2O[C@H](C)[C@@H](O[C@H]3C[C@@](C)(O)[C@@H](OC(=O)CC(C)C)[C@H](C)O3)[C@H](N(C)C)[C@H]2OC(C)=O)[C@@H](CC=O)C[C@@H](C)[C@@H](O)/C=C/C=C/C[C@@H](C)OC(=O)C[C@H]1OC(C)=O`?
Answer: MIC [1]: 0.8 µg/mL (≈ 0.919 µM); MIC [2]: 1.6 µg/mL (≈ 1.84 µM); IC50 [3]: 33.9 µM; pK50 [4]: 4.5; MIC [5]: 25 µg/mL (≈ 28.7 µM)
